Measurements reported in ChEMBL document CHEMBL1142961, “Novel selective inhibitors of the zinc plasmodial aminopeptidase PfA-M1 as potential antimalarial agents” (J Med Chem, 2007).

Columns and labels:
[1] = target: T1, Aminopeptidase N (Plasmodium falciparum FcB1/Columbia) (UniProt O96935); assay: Inhibition of Plasmodium falciparum FcB1 M1 aminopeptidase at 10 uM
T1 sequence (whole entry): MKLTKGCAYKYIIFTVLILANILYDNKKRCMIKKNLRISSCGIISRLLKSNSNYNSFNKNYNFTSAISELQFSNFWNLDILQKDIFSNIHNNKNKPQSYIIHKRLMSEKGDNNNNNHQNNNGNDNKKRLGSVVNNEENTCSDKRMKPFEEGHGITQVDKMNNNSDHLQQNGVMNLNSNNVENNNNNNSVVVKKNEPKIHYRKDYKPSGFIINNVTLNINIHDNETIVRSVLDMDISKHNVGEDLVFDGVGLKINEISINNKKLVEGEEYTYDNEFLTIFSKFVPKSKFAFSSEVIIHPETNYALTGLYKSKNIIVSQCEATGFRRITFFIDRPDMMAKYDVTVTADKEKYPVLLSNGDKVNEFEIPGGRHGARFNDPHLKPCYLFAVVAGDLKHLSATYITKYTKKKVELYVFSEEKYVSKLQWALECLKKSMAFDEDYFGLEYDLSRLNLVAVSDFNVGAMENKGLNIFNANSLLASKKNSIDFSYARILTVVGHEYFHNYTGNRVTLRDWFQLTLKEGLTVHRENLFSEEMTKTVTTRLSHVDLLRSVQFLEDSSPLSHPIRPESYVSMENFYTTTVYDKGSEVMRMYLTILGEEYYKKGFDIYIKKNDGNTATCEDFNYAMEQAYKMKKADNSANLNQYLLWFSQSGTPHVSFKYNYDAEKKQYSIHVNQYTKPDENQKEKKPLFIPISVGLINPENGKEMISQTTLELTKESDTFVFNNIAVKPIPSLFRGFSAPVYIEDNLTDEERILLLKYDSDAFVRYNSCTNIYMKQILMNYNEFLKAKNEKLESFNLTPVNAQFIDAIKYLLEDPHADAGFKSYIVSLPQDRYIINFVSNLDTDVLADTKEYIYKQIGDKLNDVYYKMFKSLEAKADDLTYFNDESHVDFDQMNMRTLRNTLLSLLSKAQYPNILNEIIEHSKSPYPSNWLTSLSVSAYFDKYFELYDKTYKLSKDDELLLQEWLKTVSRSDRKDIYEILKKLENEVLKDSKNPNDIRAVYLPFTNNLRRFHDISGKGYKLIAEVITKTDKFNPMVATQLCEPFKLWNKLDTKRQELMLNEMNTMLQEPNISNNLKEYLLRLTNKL
Summary of the method: (§1)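 Native enzyme purified from P. falciparum FcB1, diluted 10-fold in 25 mM Tris-HCl pH 7.4. Preincubated with inhibitor for 10 min at room temperature, then Leu-pNA substrate added (0.3 mM stock, Km 0.099 mM). Kinetics followed at 405 nm at room temperature. Initial velocities normalized to a no-inhibitor control. Single-point screen at 10 µM; IC50 from velocity versus inhibitor concentration curves. Bestatin used as reference.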

Aminopeptidase N [2] = target: T2, Aminopeptidase N (Plasmodium falciparum FcB1/Columbia, UniProt O96935); assay: Inhibition of Plasmodium falciparum FcB1 M1 aminopeptidase; summary of the method: as §1
T2 sequence (O96935 whole entry): T1 sequence (whole entry)

[3] = target: T3, Aminopeptidase N (Sus scrofa) (UniProt P15145); assay: Inhibition of pig kidney microsomal APN at 10 uM
T3 sequence (whole entry): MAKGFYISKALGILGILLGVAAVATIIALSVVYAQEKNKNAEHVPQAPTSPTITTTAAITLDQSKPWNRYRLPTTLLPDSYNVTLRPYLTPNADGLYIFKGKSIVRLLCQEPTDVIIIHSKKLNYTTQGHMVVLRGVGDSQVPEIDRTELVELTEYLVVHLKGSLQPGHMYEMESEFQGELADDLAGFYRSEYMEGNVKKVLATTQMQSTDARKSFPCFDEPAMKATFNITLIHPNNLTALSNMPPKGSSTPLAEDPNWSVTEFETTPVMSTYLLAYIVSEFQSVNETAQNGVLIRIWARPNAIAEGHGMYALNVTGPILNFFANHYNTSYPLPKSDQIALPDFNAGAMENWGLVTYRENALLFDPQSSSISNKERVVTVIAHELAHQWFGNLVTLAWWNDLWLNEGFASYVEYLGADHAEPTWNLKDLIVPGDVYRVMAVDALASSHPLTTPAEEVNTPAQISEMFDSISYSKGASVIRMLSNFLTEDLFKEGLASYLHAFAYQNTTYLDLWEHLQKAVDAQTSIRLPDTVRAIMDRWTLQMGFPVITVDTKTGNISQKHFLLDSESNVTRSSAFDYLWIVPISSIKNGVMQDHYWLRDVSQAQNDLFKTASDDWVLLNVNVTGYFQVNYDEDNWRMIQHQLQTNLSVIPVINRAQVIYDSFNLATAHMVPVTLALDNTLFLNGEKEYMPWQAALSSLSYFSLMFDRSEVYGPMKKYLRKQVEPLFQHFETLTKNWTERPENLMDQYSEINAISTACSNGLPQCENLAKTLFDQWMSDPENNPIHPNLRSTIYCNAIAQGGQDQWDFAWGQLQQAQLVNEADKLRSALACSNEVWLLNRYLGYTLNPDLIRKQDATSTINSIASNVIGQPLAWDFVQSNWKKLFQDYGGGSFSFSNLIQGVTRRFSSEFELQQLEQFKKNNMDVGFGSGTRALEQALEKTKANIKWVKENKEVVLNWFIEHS
Summary of the method: (§2)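 Porcine kidney microsomal APN (ammonium sulfate suspension) diluted 600-fold in 25 mM Tris-HCl pH 7.4. Preincubated with inhibitor for 10 min at room temperature, then Leu-pNA added (0.3 mM stock). Hydrolysis followed at 405 nm at room temperature. Rates normalized to a no-inhibitor control. Single point at 10 µM; IC50 from concentration-velocity curves. Bestatin used as reference.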

Aminopeptidase N [4] = target: T4, Aminopeptidase N (Sus scrofa, UniProt P15145); assay: Inhibition of pig kidney microsomal APN; summary of the method: as §2
T4 sequence (P15145 whole entry): T3 sequence (whole entry)

[5] = Stability in Zucker FA/FA rat plasma at 37degC; assay type: ADME, organism-based; settings: read-out: Stability (converted)
Summary of the method: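 Compound at 100 µM final in male Zucker FA/FA rat plasma, stirred at 37 °C. Samples taken from 0 to 96 h, acidified with 0.14 M phosphoric acid and spiked with internal standard. Extracted three times with AcOEt and quantified by LC-MS-MS (MRM). Half-life derived.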

SMILES | inhibition [1] [%] | IC50 (Aminopeptidase N [2]) [nM] | inhibition [3] [%] | IC50 (Aminopeptidase N [4]) [nM] | half-life [5] [h]
O=C(NO)C(Cc1cccc(Oc2ccccc2)c1)C(=O)N1CCC(Cc2ccccc2)CC1 (stereo not given) | 97 | 248 | 65 | – | –
CC(C)CC(C(=O)NO)C(=O)N1CCC(Cc2ccccc2)CC1 (stereo not given) | 100 | 406 | 68 | – | –
O=C(NO)C(Cc1cccc(Oc2ccccc2)c1)C(=O)NCc1ccc(Cl)cc1 (stereo not given) | 96 | 130 | 76 | 2530 | –
CC(C)CC(C(=O)NO)C(=O)NC1CCCc2ccccc21 (stereo not given) | – | 109 | – | – | –
CC(C)CC(C(=O)NO)C(=O)NCCc1ccccc1 (stereo not given) | 74 | 885 | 105 | – | –
CC(C)CC(C(=O)NO)C(=O)NCc1cccc2ccccc12 (stereo not given) | – | 91 | – | 8580 | –
O=C(NO)C(Cc1cccc(Oc2ccccc2)c1)C(=O)NCc1ccc(C(F)(F)F)cc1 (stereo not given) | 102 | 231 | 84 | – | –
O=C(NCCCCc1ccccc1)c1cc2ccccc2n(O)c1=O | – | > 10000 | – | > 10000 | –
CC(C)CC(C(=O)NO)C(=O)NCc1cccc(Oc2ccccc2)c1 (stereo not given) | 88 | 45 | 96 | – | –
O=C(NO)C(Cc1cccc(Oc2ccccc2)c1)C(=O)N1CCc2ccccc2C1 (stereo not given) | 100 | 966 | 84 | – | –
O=C(NCc1ccc(F)cc1)c1cc2ccccc2n(O)c1=O | – | > 10000 | – | > 10000 | > 48
CC(C)CC(C(=O)NO)C(=O)NCc1ccccc1 (stereo not given) | 19 | 495 | 39 | – | –
O=C(NO)C(Cc1ccccc1)C(=O)N1CCc2ccccc2C1 (stereo not given) | 84 | 253 | 50 | – | –
CC(C)CC(C(=O)NO)C(=O)NCc1ccc(F)cc1 (stereo not given) | 85 | 3900 | 92 | – | –
CC(C)CC(C(=O)NO)C(=O)NCc1ccc(Cl)cc1 (stereo not given) | 90 | 904 | 99 | – | –
CN(Cc1ccccc1)C(=O)C(Cc1cccc(Oc2ccccc2)c1)C(=O)NO (stereo not given) | 86 | – | 89 | – | –
CC(C)CC(C(=O)NO)C(=O)N(C)CCCCc1ccccc1 (stereo not given) | 2 | – | 20 | – | –
NC(C(=O)NO)C(=O)NC1Cc2ccccc2C1 (stereo not given) | 20 | – | 36 | – | –
NC(C(=O)NO)C(=O)NCCNc1cccc2ccccc12 (stereo not given) | 2 | – | 16 | – | –
CN(CCCCc1ccccc1)C(=O)C(N)C(=O)NO (stereo not given) | 12 | – | 10 | – | –
CN(CCCNC(=O)C(N)C(=O)NO)c1ccccc1 (stereo not given) | 3 | – | 18 | – | –
NC(C(=O)NO)C(=O)NCc1ccc(F)cc1 (stereo not given) | 9 | – | 18 | – | –
O=C(CC(=O)N1CCC(Cc2ccccc2)CC1)NO | 7 | – | 23 | – | –
O=C(CC(=O)NC1CCN(Cc2ccccc2)CC1)NO | -2 | – | 14 | – | –
O=C(CC(=O)N1CCc2ccccc2C1)NO | -3 | – | 19 | – | –
O=C(NO)/C(=C/c1ccccc1)C(=O)NCc1ccc(F)cc1 | – | 330 | – | > 10000 | –
O=C(CC(=O)NCc1cccc(-c2ccccc2)c1)NO | 28 | – | 66 | – | –
O=C(NO)C(Cc1cccc(Oc2ccccc2)c1)C(=O)N1CCC2(CCNc3ccccc3O2)CC1 (stereo not given) | 48 | – | 81 | – | –

Next, values leading:

inhibition [1] [%] | IC50 (Aminopeptidase N [2]) [nM] | inhibition [3] [%] | IC50 (Aminopeptidase N [4]) [nM] | half-life [5] [h] | SMILES
71 | 1170 | 90 | – | – | O=C(NO)C(Cc1ccccc1)C(=O)NCc1cccc(-c2ccccc2)c1 (stereo not given)
96 | 225 | 84 | – | – | O=C(NO)C(Cc1cccc(Oc2ccccc2)c1)C(=O)NCCCCc1ccccc1 (stereo not given)
– | 107 | – | – | – | O=C(NO)C(Cc1ccccc1)C(=O)NCc1cccc2ccccc12 (stereo not given)
94 | 125 | 69 | – | – | O=C(NO)C(Cc1ccccc1)C(=O)NCc1ccccc1 (stereo not given)
96 | 164 | 79 | > 10000 | – | O=C(NO)C(Cc1cccc(Oc2ccccc2)c1)C(=O)NCc1ccccc1 (stereo not given)
87 | 1150 | 92 | – | – | CC(C)CC(C(=O)NO)C(=O)NCCCCc1ccccc1 (stereo not given)
75 | 1760 | 21 | – | – | O=C(NO)C(Cc1ccccc1)C(=O)N1CCN(Cc2ccccc2)CC1 (stereo not given)
– | 13 | – | 3240 | – | O=C(NO)/C(=C\c1ccccc1)C(=O)NCCCCc1ccccc1
98 | 790 | 95 | – | – | CC(C)CC(C(=O)NO)C(=O)NCCCc1ccccc1 (stereo not given)
92 | 206 | 34 | – | – | O=C(NO)C(Cc1ccccc1)C(=O)N1CCC(Cc2ccccc2)CC1 (stereo not given)
95 | 41 | 85 | 1310 | – | Cc1ccccc1CNC(=O)C(Cc1ccccc1)C(=O)NO (stereo not given)
26 | 1930 | 61 | – | – | O=C(NO)C(Cc1ccccc1)C(=O)NC1Cc2ccccc2C1 (stereo not given)
93 | 527 | 89 | – | – | O=C(NO)C(Cc1cccc(Oc2ccccc2)c1)C(=O)NCCCc1ccccc1 (stereo not given)
93 | 170 | 80 | – | – | O=C(NO)C(Cc1ccccc1)C(=O)NCc1ccc(Cl)cc1 (stereo not given)
82 | 1010 | 70 | – | – | O=C(NO)C(Cc1ccccc1)C(=O)NCCc1ccccc1 (stereo not given)
94 | 46 | 81 | > 10000 | – | O=C(NO)C(Cc1ccccc1)C(=O)NCCCCc1ccccc1 (stereo not given)
– | 5360 | – | – | – | O=C(NO)C(Cc1ccccc1)C(=O)NCC(c1ccccc1)c1ccccc1 (stereo not given)
-6 | – | 15 | – | – | O=C(NO)C(Cc1ccccc1)C(=O)NCc1cccnc1 (stereo not given)
94 | 125 | 84 | – | – | O=C(NO)C(Cc1ccccc1)C(=O)NCCCc1ccccc1 (stereo not given)
87 | 2510 | 83 | – | – | O=C(NO)C(Cc1ccccc1)C(=O)NCc1cccc(Oc2ccccc2)c1 (stereo not given)
